This is an account of results in the array DNA melting data of Ke et al. (doi:10.1101/2024.01.08.574731).

Data set [1] can be described thus: folding enthalpy; higher = less favourable; fluorescence melt of hairpins on a sequencing array, two-state fit. The following applies: sodium 0.088 M. A digest of the protocol: (§1)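 On a sequenced MiSeq flow cell, library hairpins with annealed Cy3 and quencher oligos were imaged for Cy3 fluorescence in 2.5 °C steps up to 60 °C, in 50 mM Na-HEPES pH 8.0, 25 mM NaCl. Normalisation used pre-quench Cy3 and control constructs. Bootstrapped two-state fits gave melting temperature and folding enthalpy, combined by inverse variance across four replicates and with fitted temperatures raised by 9.35 °C to match UV melts.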

Data set [2] is described as follows: melting temperature; fluorescence melt of hairpins on a sequencing array, two-state fit, raised by 9.35 °C to match UV melts. Conditions: sodium 0.088 M. In short, it runs like this: as §1

With GGGTACGGAAACACACCC ((((..(....)..)))), the folding enthalpy in data set [1] is -21.9 kcal/mol. In addition, the Tm in data set [2] came out at 32.6 °C.
GGGTACGGAAACGTATCC ((.((((....)))).)): the folding enthalpy in data set [1] is -30.1 kcal/mol. For the same sequence, the Tm in data set [2] was 51.8 °C.
Take GGGTACTCGAAAGAGCCC (((..(((....)))))): in data set [1], the folding enthalpy was -19.6 kcal/mol. In addition, in data set [2], the Tm was 39.6 °C.
As for GGGTAGCGAAAGCTCCC (((.(((....)))))), the folding enthalpy in data set [1] was -40.3 kcal/mol. In addition, in data set [2], the Tm was 53.6 °C.
For the sequence GGGTAGGGAAACCTACCC (((((((....))))))), the folding enthalpy in data set [1] is -50.9 kcal/mol. Besides, the Tm in data set [2] turned out to be 64 °C.
GGGTATGCGAAAGCACCC (((..(((....)))))): the folding enthalpy in data set [1] is -21.2 kcal/mol. Besides, the Tm in data set [2] came to 50.4 °C.
As for GGGTATGGAAACATACTC (.(((((....))))).), the folding enthalpy in data set [1] is -23 kcal/mol. The Tm in data set [2] was found to be 44.8 °C.
On the same counts, the results for GGGTATGGAAACATGCCC (((.(((....))).))) are -50.4 kcal/mol and 54.3 °C.
Take GGGTATGGAAACATGTCC ((..(((....)))..)): the folding enthalpy in data set [1] was -15.6 kcal/mol. Moreover, the Tm in data set [2] turned out to be 34 °C.
On the same counts, the results for GGGTATGGAAACGTACCC (((((.(....).))))) are -42.7 kcal/mol and 50.1 °C.
For GGGTCAGGAAACCAACCC ((((..(....)..)))), in data set [1], the folding enthalpy was -15.7 kcal/mol. Further, in data set [2], the Tm is 33 °C.
Taken in the same sequence, the figures for GGGTCAGGAAACTAACCC ((((.((....)).)))) were -25.4 kcal/mol and 38.2 °C.
As to GGGTCCCGAAAGGGCCC (((.(((....)))))), in data set [1], the folding enthalpy is -29.5 kcal/mol. For the same sequence, the Tm in data set [2] was 68 °C.
For the sequence GGGTCCGAAAGGAACCC ((((((....))).))), the folding enthalpy in data set [1] is -22.1 kcal/mol. Besides, the Tm in data set [2] was 64.1 °C.
On the same counts, the results for GGGTCCGAAAGGACACCC ((((((....)))..))) are -11 kcal/mol and 55.5 °C.
For GGGTCCGAAAGGAGCCCC ((((((....)))..))), in data set [1], the folding enthalpy is -11 kcal/mol. Further, the Tm in data set [2] was 66.4 °C.
For GGGTCCGAAAGGATGCCC ((((((....)))..))), the folding enthalpy in data set [1] is -24.3 kcal/mol. Besides, the Tm in data set [2] worked out at 45.5 °C.
Taken in the same sequence, the figures for GGGTCCGCGAAAGCGCCC (((..(((....)))))) were -14.9 kcal/mol and 40 °C.
GGGTCGCGAAAGCGCCC (((.(((....)))))): the folding enthalpy in data set [1] is -22.4 kcal/mol. Besides, in data set [2], the Tm came out at 65.3 °C.
As to GGGTCGGGAAACCGACTC (.(((((....))))).), the folding enthalpy in data set [1] was -14.4 kcal/mol. Further, the Tm in data set [2] stood at 58.9 °C.
With GGGTCGGGAAACCGGCCC (((.(((....))).))), the folding enthalpy in data set [1] was -36.3 kcal/mol. The Tm in data set [2] was 67.1 °C.
Take GGGTCTACGAAAGTACCC (((..(((....)))))): in data set [1], the folding enthalpy is -22.5 kcal/mol. The Tm in data set [2] worked out at 40.1 °C.
GGGTCTGAAAAGACCC ((((((....)))))): the folding enthalpy in data set [1] is -26 kcal/mol. Further, the Tm in data set [2] turned out to be 68.4 °C.
As to GGGTCTGGAAACAAACCC ((((.((....)).)))), in data set [1], the folding enthalpy was -31.6 kcal/mol. In addition, the Tm in data set [2] amounted to 37.9 °C.
Regarding GGGTCTGGAAACAGGCTC (.(.(((....))).).), the folding enthalpy in data set [1] was -23.2 kcal/mol. The Tm in data set [2] is 39.9 °C.
Regarding GGGTCTGGAAACGGATCC ((.((.(....).)).)), the folding enthalpy in data set [1] was -33 kcal/mol. Further, the Tm in data set [2] was 41.8 °C.
With GGGTGAACGAAAGTTCCC (((..(((....)))))), in data set [1], the folding enthalpy is -14.9 kcal/mol. The Tm in data set [2] turned out to be 50.1 °C.
Turning to GGGTGAGGAAACTCGCCC (((.(((....))).))), the folding enthalpy in data set [1] was -34 kcal/mol. For the same sequence, in data set [2], the Tm was determined as 57.4 °C.
Regarding GGGTGCGAAAGCAACCCC ((((((....)))..))), the folding enthalpy in data set [1] was -12.4 kcal/mol. For the same sequence, the Tm in data set [2] was 66.6 °C.
As to GGGTGCGAAAGCACACCC ((((((....)))..))), the folding enthalpy in data set [1] is -10.4 kcal/mol. Further, in data set [2], the Tm was determined as 58.3 °C.
Regarding GGGTGCGAAAGCACGCCC ((((((....)))..))), the folding enthalpy in data set [1] is -10.2 kcal/mol. The Tm in data set [2] was found to be 55.3 °C.
In the case of GGGTGCGAAAGCAGGCCC ((((((....)))..))), the folding enthalpy in data set [1] was -18.2 kcal/mol. The Tm in data set [2] was determined as 52.9 °C.
With GGGTGCGAAAGCATACCC ((((((....)))..))), the folding enthalpy in data set [1] is -19.8 kcal/mol. The Tm in data set [2] is 53.5 °C.
On to GGGTGCGGAAACGTACCC ((((.((....)).)))), for which the folding enthalpy in data set [1] was -41.5 kcal/mol. The Tm in data set [2] is 61.2 °C.
On the same counts, the results for GGGTGCGGAAACGTGCCC (((..((....))..))) are -39.8 kcal/mol and 57.3 °C.
As to GGGTGGGGAAACCTGCCC (((..((....))..))), in data set [1], the folding enthalpy is -25.5 kcal/mol. Also, in data set [2], the Tm came to 49.7 °C.
